PGC1a acetyl inh – inhibitors of PGC1a acetylation signal, primary screen, cell-based, U2OS, AlphaScreen, inhibitor mode; AlphaScreen anti-acetyl-lysine; with virally co-expressed GCN5 acetyltransferase; inhibition, % at 15.6 µM; 0.17% of 350,000 active; AID 651687, 2012;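 active = every replicate shows inhibition of at least 40%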;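 also: 0% = neutral control wells and 100% = positive control wells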
ARNT-TACC3 inh – disruptors of ARNT/TACC3 protein interaction, primary screen, biochemical, AlphaScreen, single concentration; inhibition, % at 9.99 µM; AlphaScreen His-ARNT PAS-B/GST-TACC3 binding, luminescence; TACC3 fragment carries E629A point mutation; Transforming acidic coiled-coil-containing protein 3 (Homo sapiens), Q9Y6A5; 0.66% of 390,000 active;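 active = mean inhibition of replicates at least 50% and at least half of replicates each reaching 50%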;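 also: 0% = complete ARNT plus TACC3 wells and 100% = ARNT alone without TACC3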
CAL PDZ FP-1 – CAL PDZ peptide-binding inhibitors, primary screen, biochemical, fluorescence polarization, Cer-tagged CAL PDZ, HTS | AID 504414, 2011 | 0.02% of 330,000 active | inhibition, % at 20 µM | Golgi-associated PDZ and coiled-coil motif-containing protein (Homo sapiens), Q9HD26 | purified CAL PDZ, TMR-peptide fluorescence polarization, 1 h;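 active = highest replicate inhibition of at least 40%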;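 also: plate controls were DMSO neutral control wells for no effect and unlabeled competitor peptide control wells for full effect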
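Control set: unlabelled peptide and DMSO controls / Material: purified CerCALP PDZ construct / Timing: 1 h incubation at room temperature before polarization reading / Doses: 20 µM, one dose / Detection: fluorescence polarization (mP)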
miR-122 sensor – miR-122 Renilla sensor signal increase in Huh7, primary screen, miR-122 inhibitor project, cell-based, single point, plate reader. 0.3% of 340,000 active. Huh7 miR-122 Renilla luciferase sensor, 48 h; neutral wells = 0, positive control = 100. activation (reporter increase), % at 12.5 µM;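 active = mean replicate activation score at least 90 and every replicate individually at or above 90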;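 also: higher luciferase means less miR-122 activity so hits act as miR-122 inhibitors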
CAL PDZ FP-2 – untagged CAL PDZ binding inhibitors, primary screen, biochemical, fluorescence polarization, HTS. inhibition, % at 24.9 µM. purified CAL PDZ, TMR-peptide fluorescence polarization, 1 h. AID 602252, 2012. 0.92% of 300,000 active;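 active = mean inhibition of at least 30% with at least half of replicates also reaching 30%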;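 also: 0% = DMSO neutral control and 100% = excess unlabeled competitor peptide PRC23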
F508del corr – F508del CFTR correction, initial screen, CFBE line, single point; CFBE cells, YFP halide quenching; stimulated with forskolin plus potentiator P3; % fluorescence drop versus neutral controls; activity (quench increase), % at 7.58 µM; 0.36% of 350,000 active; AID 720511, 2013;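 active = mean added fluorescence quench of at least 8% versus neutral control, with both replicates also reaching 8%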;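 also: cells transiently co-express mutant CFTR-F508del with the halide-sensitive YFP; corrector assay measuring rescue of mutant channel to the surface after 24 h compound exposure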
An asterisk follows results filed as active; ? = inconclusive; . = no result shown; [ ] = dose if it differs, or a comment. Most compounds without a hit are left out; they make up all but 1.7% or so of the library.

SMILES	PGC1a acetyl inh	ARNT-TACC3 inh	CAL PDZ FP-1	miR-122 sensor	CAL PDZ FP-2	F508del corr
Cc1cc(NC(=O)CSc2nc3c(sc4ccccc43)c(=O)n2CCCN2CCOCC2)n[nH]1	-12	0	-2	178*	2	.
Cc1ccc([N+](=O)[O-])cc1NC1CC(O)C(CO)O1 (stereo not given)	7	1	1	-2	31*	1
C[C@@H]1CCCCO[C@@H](CN(C)S(C)(=O)=O)[C@H](C)CN([C@@H](C)CO)C(=O)c2cc(N(C)C)ccc2O1	-7	4	.	3[16.7 µM]	.	-3
C[C@@H](NC(=O)C[C@H]1CC[C@@H](NS(=O)(=O)c2cccc(F)c2)[C@H](CO)O1)c1ccccc1	11	.	.	.	.	1
Cc1ccc(-c2ccc3c(c2)O[C@@H](CN(C)C(=O)C2CCCCC2)[C@@H](C)CN([C@@H](C)CO)S3(=O)=O)cc1	18	.	.	18[16.7 µM]	.	0
Cc1ccc(NS(=O)(=O)c2cc(C(=O)NCc3ccncc3)ccc2C)cc1	.	-3	-3	117*	-7	2
C[C@@H]1CN([C@H](C)CO)C(=O)c2cc(-c3cccc(F)c3)cnc2O[C@H]1CN(C)Cc1cccc(F)c1	-10	.	.	5[16.7 µM]	.	1
Cc1noc(C)c1COc1cccc(C(=O)OCCOc2ccc(F)cc2)c1	0	-6	.	-5	-4	.
Cc1ccc(-c2nnc(SCC(=O)N3c4ccccc4NC(=O)C3(C)C)n2N)cc1	.	0	-1	2	2	.
COc1cc(C(=O)OCCCc2cc3ccccc3c(=O)o2)cc(OC)c1OC	.	-1	0	.	-5	5
O=C(Nc1ccccn1)Nc1ccccc1Cl	3	-5	3	1	31*	2
C/C(=N\NC(=O)c1ccccc1)c1cc2cc([N+](=O)[O-])ccc2oc1=O	.	77*	0	.	-1	.
CCC(=O)Nc1ccc2c(c1)OC[C@@H](C)N(C(=O)Cc1cccnc1)C[C@H](C)[C@H](OC)CN(C)C2=O	3	-5	.	.	.	0
C[C@@H]1CN([C@H](C)CO)S(=O)(=O)c2ccc(-c3ccccc3)cc2O[C@H]1CN(C)Cc1ccccn1	11	-2	.	55[16.7 µM]	.	16*
Cc1cc(Br)ccc1NC(=O)CN1CCN(c2ccccn2)CC1	5	-7	.	-8	75*	-4
COc1cccc(CN(c2ccc3c(c2)CCC3)S(=O)(=O)c2ccc(-n3cnnn3)c(OC)c2)c1	-6	-2	-1	25	42*	.
COc1ccc(CCn2c(=N)c(C(=O)NCc3ccco3)cc3c(=O)n4ccccc4nc32)cc1OC	.	27*	0	10	-4	1
CCCNC(=O)C[C@H]1CC[C@H]2[C@@H](COC[C@@H](O)CN2C(=O)CC)O1	-4	-3	.	6[16.7 µM]	.	-1
COC(=O)c1cc(S(=O)(=O)NCCN2CCN(c3ccccc3F)CC2)c[nH]1	-14	6	-1	1	47*	4
Cc1cccc(NC(=O)CSCC(=O)Nc2cc(C(F)(F)F)ccc2N2CCOCC2)c1	.	.	.	5	.	1
CCCNC(=O)NC[C@@H]1[C@@H](c2ccc(C3=CCCC3)cc2)[C@H](CO)N1C(=O)CC	-8	1	.	343*[16.7 µM]	.	-2
CC1CCCCC1NC(=S)Nc1ccc(SC(F)F)cc1 (stereo not given)	4	0	0	115*	9	.
Cc1ccc(C2CN(C)C3(C(=O)Nc4ccccc43)C23COc2ccccc2C3=O)cc1 (stereo not given)	.	4	1	295*	-2	.
O=C(Cc1ccccn1)N[C@@H]1C=C[C@H](CC(=O)N2CCCCC2)O[C@@H]1CO	2	17	.	.	.	-1
CN(C)C(=O)C[C@@H]1CC[C@@H]2[C@H](COC[C@H](O)CN2CC2CCCC2)O1	-4	.	.	-6[16.7 µM]	.	4
SMILES	PGC1a acetyl inh	ARNT-TACC3 inh	CAL PDZ FP-1	miR-122 sensor	CAL PDZ FP-2	F508del corr
CC(C)(C)NC(=O)NC(=O)CN1CCCc2ccccc21	5	0	-1	0	0	-2
O=C(Nc1ccc(Br)cn1)c1ccc(COc2c(F)c(F)cc(F)c2F)o1	7	-13	0	-11	35*	0
CCc1ccccc1N(CC(=O)O)S(C)(=O)=O	4	-2	.	2	43*	.
Cc1cccc(C(=O)Nc2cccc(C(=O)N/N=C/c3ccccn3)c2)c1	-10	71*	.	.	-5	0
C[C@@](Cc1ccc(O)c(O)c1)(NN)C(=O)O	?	-5	0	-17	-2	8.4*
CO[C@H]1CN(C)C(=O)c2ccc(NS(=O)(=O)c3cccc(C)c3)cc2OC[C@@H](C)NC[C@@H]1C	-3	-3	.	10[16.7 µM]	.	0
Cc1cc(C(=O)NNC(=O)c2ccc(Cl)c(S(N)(=O)=O)c2)c(C)o1	5	-6	0	1	64*	8.7*
CC1(C)CC(NC(=O)C2CCN(S(=O)(=O)c3ccccc3C(F)(F)F)CC2)CC(C)(C)N1	-3	0	1	-2	-2	-3
Cc1noc(C)c1NC(=O)N[C@H]1CC[C@H](CC(=O)Nc2ccc(-c3ccccc3)cc2)O[C@H]1CO	13	-13	.	5[16.7 µM]	.	2
COc1ccccc1/C=C/C(=O)NNC(=O)c1cccs1	7	0	-1	.	71*	1
CCCC(=O)Nc1ccc(NC(=O)Cc2ccccc2)cn1	-5	-3	-2	-5	0	.
CC(/C=C/c1ccc(O)cc1)=NNc1ccccc1	2	-1	0	-1	.	18*
CCc1nnc(NC(=O)c2cc(C)nc3ccccc23)s1	4	2	-1	7	65*	-1
COc1ccc(C(=O)N/N=C/c2c(CO)cnc(C)c2O)cc1	.	72*	0	.	0	2
CC(C)NC(=O)N(C)C[C@@H]1OCCCC[C@@H](C)Oc2ccc(NC(=O)CCCN(C)C)cc2C(=O)N([C@@H](C)CO)C[C@H]1C	0	-7	.	-2[16.7 µM]	.	-1
COc1cc(/C=C(\CC(=O)O)c2nc3ccccc3s2)ccc1OCC(=O)Nc1ccccc1F	1	.	-4	-4	133*	18*
O=C(COC(=O)c1ccc2c(c1)OCO2)NCc1ccc(Cl)cc1	0	0	.	7	61*	.

High-throughput results: PubChem, Broad Institute
